Assay results as given in ChEMBL document CHEMBL4330056, “Synthesis and Cytotoxic and Antiviral Profiling of Pyrrolo- and Furo-Fused 7-Deazapurine Ribonucleosides” (J Med Chem, 2018).
Calls of active or inactive are those of the source. No cut-off for these calls is given here.

Tests used:
Hepatitis C virus [1] = assay: Antiviral activity against Hepatitis C virus genotype 1b infected in human Huh-luc replicon cells after 3 days by luciferase assay; assay type: functional, organism-based, Hepacivirus hominis; settings: subtype 1b, 72 h
[2] = Cytotoxicity against human Hep2 cells assessed as reduction in cell viability after 3 days by CellTiter-Glo assay; assay type: cell-based; settings: HEp-2 cells
Hepatitis C virus [3] = assay: Antiviral activity against Hepatitis C virus genotype 2a infected in human Huh-luc replicon cells after 3 days by luciferase assay; assay type: functional, organism-based, Hepacivirus hominis; settings: subtype 2a, 72 h
BJ = assay: Antiproliferative activity against human BJ cells after 3 days by MTS assay; settings: 72 h
MRC5 = assay: Antiproliferative activity against human MRC5 cells after 3 days by MTS assay; settings: MRC5, 72 h
A549 = assay: Antiproliferative activity against human A549 cells after 3 days by MTS assay; assay type: functional, cell-based; settings: A549, 72 h
CCRF-CEM = assay: Antiproliferative activity against human CCRF-CEM cells after 3 days by MTS assay; assay type: functional, cell-based; settings: 72 h
[4] = Antiproliferative activity against human CEM-DNR-bulk cells after 3 days by MTS assay; settings: 72 h
HCT-116 [5] = assay: Antiproliferative activity against human HCT116 cells after 3 days by MTS assay; assay type: functional, cell-based; settings: HCT-116, 72 h
HCT-116 [6] = assay: Antiproliferative activity against p53 gene knocked out human HCT116 cells after 3 days by MTS assay; assay type: functional, cell-based; settings: HCT-116, 72 h
K562 = assay: Antiproliferative activity against human K562 cells after 3 days by MTS assay; assay type: functional, cell-based; settings: K562, 72 h
[7] = Antiproliferative activity against human K562-TAX cells after 3 days by MTS assay; assay type: functional, cell-based; settings: 72 h
U2OS = assay: Antiproliferative activity against human U2OS cells after 3 days by MTS assay; assay type: functional, cell-based; settings: 72 h
HL-60 = assay: Antiproliferative activity against human HL60 cells after 72 hrs by XTT assay; assay type: functional, cell-based; settings: HL-60, 72 h
HepG2 = assay: Antiproliferative activity against human HepG2 cells after 72 hrs by XTT assay; assay type: functional, cell-based; settings: HepG2, 72 h
HeLa S3 = assay: Antiproliferative activity against human HeLaS3 cells after 72 hrs by XTT assay; assay type: functional, cell-based; settings: HeLa S3, 72 h
Adenosine kinase [8] = target: T1, Adenosine kinase (Homo sapiens, UniProt P55263); assay: Substrate activity at recombinant human ADK assessed as compound phosphorylation at 50 uM after 20 mins in presence of [3H]-adenosine by UPLC; assay type: ADME
T1 sequence (P55263 whole entry): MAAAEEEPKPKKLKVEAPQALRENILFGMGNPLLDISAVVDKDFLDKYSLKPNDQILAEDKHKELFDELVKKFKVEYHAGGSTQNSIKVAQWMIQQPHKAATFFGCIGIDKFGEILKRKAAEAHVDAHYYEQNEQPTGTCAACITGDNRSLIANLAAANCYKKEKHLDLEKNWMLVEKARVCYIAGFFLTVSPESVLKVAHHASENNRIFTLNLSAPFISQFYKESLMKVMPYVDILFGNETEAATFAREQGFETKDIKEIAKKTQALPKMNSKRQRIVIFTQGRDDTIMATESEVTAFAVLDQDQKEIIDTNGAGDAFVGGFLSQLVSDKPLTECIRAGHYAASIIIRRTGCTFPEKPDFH

Adenosine kinase [9] = target: T1, Adenosine kinase; assay: Inhibition of recombinant human ADK using [3H]-adenosine as substrate after 20 mins by TLC scanner-based analysis relative to control
How it was run: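 ADK inhibition: 50 μM adenosine substrate with 10 μM test compound and 97 ng enzyme, 20 min at 37 °C.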

Influenza A virus = assay: Antiviral activity against Influenza A virus (A/Mexico/4108/2009(H1N1)) infected in MDCK cells assessed as inhibited virus-induced cytopathic effect incubated for 2 days by XTT assay; assay type: functional, organism-based
Human orthopneumovirus = assay: Antiviral activity against Human respiratory syncytial virus A2 infected in Hep2 cells assessed as reduction in virus-induced cytopathic effect incubated for 4 days by CellTiter-Glo viability reagent based assay; assay type: functional, organism-based
Coxsackievirus B3 = assay: Antiviral activity against Human coxsackie B3 Nancy infected in human HeLa cells assessed as inhibited virus-induced cytopathic effect incubated for 2 days by XTT assay; assay type: functional, organism-based
Human alphaherpesvirus 1 = assay: Antiviral activity against human herpesvirus 1 HF infected in African green monkey Vero cells assessed as inhibited virus-induced cytopathic effect incubated for 3 days by XTT assay; assay type: functional, organism-based
dengue virus type 2 = assay: Antiviral activity against Dengue virus 2 Thailand/16681/84 infected in African green monkey Vero cells assessed as inhibition of virus replication incubated for 3 days by fluorescence microscopy; assay type: functional, organism-based

Structure (SMILES) | EC50 (Hepatitis C virus [1]) [µM] | CC50 at 72 h [2] [µM] | EC50 (Hepatitis C virus [3]) [µM] | IC50 (BJ) [µM] | IC50 (MRC5) [µM] | IC50 (A549) [µM] | IC50 (CCRF-CEM) [µM] | IC50 [4] [µM] | IC50 (HCT-116 [5]) [µM] | IC50 (HCT-116 [6]) [µM] | IC50 (K562) [µM] | IC50 [7] [µM] | IC50 (U2OS) [µM] | IC50 (HL-60) [µM] | IC50 (HepG2) [µM] | IC50 (HeLa S3) [µM] | Activity (Adenosine kinase [8]) [%] | IC50 (Adenosine kinase [9]) [µM] | Activity (Influenza A virus) | Activity (Human orthopneumovirus) | further results
Cn1ccc2c1c1c(-c3ccco3)ncnc1n2[C@@H]1O[C@H](CO)[C@@H](O)[C@H]1O | 0.22 | > 44.4 | > 44.4 | > 50 | > 50 | > 50 | > 50 | > 50 | > 50 | > 50 | > 50 | > 50 | 7.37 | > 50 | > 50 | > 50 | 11 | 7.12 | inactive | inactive | Activity (Coxsackievirus B3): inactive; Activity (Human alphaherpesvirus 1): inactive; Activity (dengue virus type 2): inactive
CN(C)c1ncnc2c1c1c(ccn1C)n2[C@@H]1O[C@H](CO)[C@@H](O)[C@H]1O | > 44.4 | > 44.4 | > 44.4 | > 50 | > 50 | > 50 | > 50 | > 50 | > 50 | > 50 | > 50 | > 50 | > 50 | > 50 | > 50 | > 50 | 0 | > 10 | inactive | inactive | Activity (Coxsackievirus B3): inactive; Activity (Human alphaherpesvirus 1): inactive; Activity (dengue virus type 2): inactive
CN(C)c1ncnc2c1c1ccn(C)c1n2[C@@H]1O[C@H](CO)[C@@H](O)[C@H]1O | > 44.4 | > 44.4 | > 44.4 | > 50 | > 50 | > 50 | > 50 | > 50 | > 50 | > 50 | > 50 | > 50 | > 50 | > 50 | > 50 | > 50 | 0 | > 10 | inactive | inactive | Activity (Coxsackievirus B3): inactive; Activity (Human alphaherpesvirus 1): inactive; Activity (dengue virus type 2): inactive
OC[C@H]1O[C@@H](n2c3ccoc3c3c(-c4cc5ccccc5o4)ncnc32)[C@H](O)[C@@H]1O | 5.34 | > 44.4 | > 44.4 | > 50 | > 50 | 49.3 | 14.1 | 37.1 | 48.8 | 46.5 | 39.6 | 24.3 | 37.8 | > 50 | 2.83 | > 50 | 58 | 0.336 | inactive | inactive | Activity (Coxsackievirus B3): inactive; Activity (Human alphaherpesvirus 1): inactive; Activity (dengue virus type 2): inactive
Nc1ncnc2c1c1occc1n2[C@@H]1O[C@H](CO)[C@@H](O)[C@H]1O | 0.3 | > 44.4 | 0.33 | > 50 | > 50 | > 50 | > 50 | > 50 | 48.4 | > 50 | 6.04 | 50 | 7.09 | 0.51 | 4.51 | 1.71 | 75 | > 10 | inactive | inactive | Activity (Coxsackievirus B3): inactive; Activity (Human alphaherpesvirus 1): inactive; Activity (dengue virus type 2): inactive
